# Experimental data as given in paper PMC2151622 (The Journal of General Physiology, 2007).
# Positions count from the first letter of the chain named.
# Tests used:
# Type in all cases: cell-based, rabbit
# D444C after MTSES = target: T1, D444C after MTSES (Oryctolagus cuniculus, UniProt P31597, D444C); test: Blockade of transient currents; details: for Decay time of transient currents blocked: D444C after MTSES, 10 mM compound; for IC50: read-out: IC50 for substrates/blockers of charge movements, D444C after MTSES (2 mM), Xenopus oocytes, mean ± SEM
# T1 sequence (P31597 1-524 D444C): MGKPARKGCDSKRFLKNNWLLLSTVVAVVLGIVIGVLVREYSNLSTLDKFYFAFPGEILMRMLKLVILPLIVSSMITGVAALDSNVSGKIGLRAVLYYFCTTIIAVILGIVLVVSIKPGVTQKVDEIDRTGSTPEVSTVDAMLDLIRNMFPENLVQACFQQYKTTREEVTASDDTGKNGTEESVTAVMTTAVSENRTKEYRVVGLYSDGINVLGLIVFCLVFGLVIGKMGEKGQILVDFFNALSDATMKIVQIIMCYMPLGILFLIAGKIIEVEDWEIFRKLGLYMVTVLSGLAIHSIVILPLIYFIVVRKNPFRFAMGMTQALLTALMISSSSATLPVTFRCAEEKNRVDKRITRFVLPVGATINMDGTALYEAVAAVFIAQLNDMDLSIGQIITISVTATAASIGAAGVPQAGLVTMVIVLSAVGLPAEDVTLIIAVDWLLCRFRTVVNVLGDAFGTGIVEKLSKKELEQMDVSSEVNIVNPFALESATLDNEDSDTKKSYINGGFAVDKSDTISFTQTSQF
# Procedure, shortened: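 Oocytes were injected with cRNA for His-tagged EAAC1 D444C and held by two-electrode voltage clamp at −25 mV, stepped from −100 to +40 mV in 10-mV steps of 250 ms each, in ND96 pH 7.5. MTSES (2 mM final) was added under clamp with flow stopped, reacted 2 min, then washed out 5 min. Transients were taken as buffer minus buffer+compound (10 mM) and decay times fitted to a first-order exponential; 3–10 oocytes.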
# D444E-EAAC1 = target: T2, D444E-EAAC1 (Oryctolagus cuniculus, UniProt P31597, D444E); test: Blockade of sodium-dependent transient currents; details: for Decay time of transient currents blocked: at +80 mV; for IC50: read-out: IC50 for substrates/blockers of charge movements, Xenopus oocytes, mean ± SEM
# T2 sequence (P31597 1-524 D444E): T1 sequence (P31597 1-524 D444C) with C444E
# Procedure, shortened: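 Oocytes expressing the mutant were voltage clamped in ND96 (pH 7.5, HEPES) and stepped from −25 mV. Transients are buffer current minus buffer-plus-compound current. Charge is the sum of current–time integrals at −100 and +80 mV, normalised to 1 mM L-aspartate or 15 mM succinate, and fitted to a generalized Hill equation. Decay constants come from a first-order exponential fit; mean ± SEM of 3–10 oocytes.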
# D444N mutant EAAC1 = target: T3, D444N mutant EAAC1 (Oryctolagus cuniculus, UniProt P31597, D444N); test: Blockade of transient currents; details: D444N; for IC50: read-out: IC50 for substrates/blockers of charge movements, Xenopus oocytes, mean ± SEM
# T3 sequence (P31597 1-524 D444N): T1 sequence (P31597 1-524 D444C) with C444N
# D444S-EAAC1 = target: T4, D444S-EAAC1 (Oryctolagus cuniculus, UniProt P31597, D444S); test: Blockade of sodium-dependent transient currents; details: D444S; for Decay time of transient currents blocked: 10 mM compound, at −100 mV; for IC50: read-out: IC50 for substrates/blockers of charge movements, Xenopus oocytes, mean ± SEM
# T4 sequence (P31597 1-524 D444S): T1 sequence (P31597 1-524 D444C) with C444S
# Procedure, shortened: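 Oocytes expressing the mutant were clamped in sodium ND96 and given 250-ms pulses from −25 mV to −100…+40 mV, with and without compound; TBOA was added to a stopped bath. Isolated transients (without minus with compound) were integrated at −100 and +40 mV and summed. Charge was normalised to 10 mM of each compound and Hill-fitted; 4–6 oocytes. Decay came from an exponential fit; 3–10 oocytes.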
Decay time of transient currents blocked (D444E-EAAC1; 10 mM compound) [ms],SMILES,Decay time of transient currents blocked (D444C after MTSES) [ms],IC50 (D444C after MTSES) [µM],IC50 (D444E-EAAC1) [µM],IC50 (D444N mutant EAAC1) [µM],Decay time of transient currents blocked (D444S-EAAC1) [ms],IC50 (D444S-EAAC1) [µM],Suppression of the transient currents (D444E-EAAC1; 2 mM),Decay time of transient currents blocked (D444E-EAAC1; 15 mM succinate) [ms],"Inhibition of the transient currents, concentration dependence (D444E-EAAC1; up to 15 mM)",Inhibition of the transient currents (D444N mutant EAAC1; 10 mM succinate)
10.6 ± 1,"N[C@@H](CC(=O)O)C(=O)O [L-Aspartate, L-aspartate]",10.2 ± 0.4,112 ± 19,9 ± 1,295 ± 45,12.2 ± 0.6,130 ± 15,–,–,–,–
–,"O=C(O)CCC(=O)O [Succinate, succinate]",8.7 ± 1.5,716 ± 25,> 6000,> 10000,9.9 ± 0.7,1340 ± 110,only slightly suppressed,5.1 ± 0.7,saturation was not reached,no inhibition was observed
